The record followed here is publication PMC6431230 (Proceedings of the National Academy of Sciences of the …, 2019).

The subject of one series is ants. The experiment in a line: Effect of injected DMSO on ant survivability. The format is in vivo, Camponotus fellah.
In series [1] the target is T1, oxytocin receptor (human OXTR) (Homo sapiens, UniProt P30559).
T1 sequence (P30559 1-389): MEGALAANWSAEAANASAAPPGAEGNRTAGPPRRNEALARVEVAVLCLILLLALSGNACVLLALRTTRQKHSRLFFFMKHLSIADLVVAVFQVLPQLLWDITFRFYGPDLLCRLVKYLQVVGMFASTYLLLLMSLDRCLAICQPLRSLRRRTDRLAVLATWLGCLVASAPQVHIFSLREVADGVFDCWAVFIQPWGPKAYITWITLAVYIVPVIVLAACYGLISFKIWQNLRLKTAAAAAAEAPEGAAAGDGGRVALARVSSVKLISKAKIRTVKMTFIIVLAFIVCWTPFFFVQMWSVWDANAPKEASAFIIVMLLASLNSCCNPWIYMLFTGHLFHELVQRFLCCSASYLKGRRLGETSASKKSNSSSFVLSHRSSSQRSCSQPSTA
The experiment in a line: Calcium assay. The format is cell-based.

For series [2], the target named is inotocin receptor. Briefly: TR-FRET. The format is binding, Camponotus fellah. The settings on record: 10 nM labeled inotocin ligand, atosiban 1.95 µM to 2 mM. Background: TR-FRET usually uses a lanthanide donor and a delayed reading to cut background.
A further series has as its system CYP4G1 expression. Briefly: CYP4G1 expression. The series is classed as in vivo, Camponotus fellah. Particulars: 24 h. In outline: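 Workers were chilled on ice and injected with 1.5 µL into the abdomen through the intersegmental membrane. Controls received ant saline mixed with water (1:10 for 1 mM, 1:5 for 2 mM). RNA was extracted 24 h post-injection. SYBR qRT-PCR on 200 ng total RNA used ef1a/rp2 references and per-experiment average scaling.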

The test system of series [3] is cuticular hydrocarbons (CHCs). The experiment in a line: Cuticular hydrocarbon quantification after antagonist injection. The format is in vivo, Camponotus fellah. Particulars: injection of 2 mM atosiban. In outline: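 Workers were ice-anesthetized and injected with 1.5 µL into the abdomen through the intersegmental membrane. Dosing was 100 µM test compound in 1% DMSO, or 2 mM of the water-soluble antagonist. Controls were ant saline mixed with the matching solvent (DMSO 1:100; water 1:5). Normal, branched and total cuticular alkanes were then extracted and quantified.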

Series [4] has as its system inotocin receptor. Briefly: Calcium assay. The format is cell-based, Camponotus fellah. The settings on record: CHO cells expressing inotocin receptor, Fluo-4 cytosolic calcium.
The target of series [5] is inotocin receptor (not stated (C. fellah or C. japonicus cDNA cloned)). The experiment in a line: FRET or BRET. Background: In BRET a luciferase serves as donor, and the signal depends on an acceptor being close.

Bridge positions count the residues as written; N and C are the ends. Square brackets hold non-standard residues; d marks the D form. Ends that are not written are not given here. Peptide text beside a SMILES is read from it. Orn = NCCC[C@H](N)C(=O)O; Mpa = O=C(O)CCS

For `C[S+](C)[O-]` [DMSO], the entries for the “Effect on ant survivability” value with ants (1% DMSO) and in the series with ants (10% DMSO) were “no effect on survivability” and “high lethality”, respectively.

With `CCOc1ccc(C[C@H]2NC(=O)CCSSC[C@@H](C(=O)N3CCC[C@H]3C(=O)N[C@@H](CCCN)C(=O)NCC(N)=O)NC(=O)[C@H](CC(N)=O)NC(=O)[C@H]([C@@H](C)O)NC(=O)[C@H]([C@@H](C)CC)NC2=O)cc1` [atosiban] ([Mpa][dY](Et)ITNCP[Orn]G-NH2; disulfide 1-6 (inferred)), the IC50 – broadly, the concentration that gives 50% inhibition – in series [1] worked out at 0.65 µM. In addition, on inotocin receptor [2], the “IC50, decrease in FRET ratio (binding between inotocin and inotocin receptor)” value is recorded as 58.8 µM. Besides, the “CYP4G1 expression vs control” value with CYP4G1 expression (1 mM injected, P = 0.026) was “significantly down-regulated”; with CYP4G1 expression (2 mM injected, P = 0.0002) it was “significantly down-regulated”. Also, the “Quantity of normal alkanes vs control” value in series [3] (P = 0.008) is recorded as “reduced quantities”. The “Total quantity of alkanes vs control” value in series [3] (P = 0.012) is reported as “significantly lower”. Moreover, the “Quantity of branched alkanes vs control” value in series [3] (P = 0.088) was “tendency for reduced”.

Regarding “vasopressin (CYFQNCPRG-NH2; disulfide 1-6 (inferred); ends not checked; UniProt P01185 20-28, looked up)”, the “Activation of inotocin receptor” value in the series with inotocin receptor [4] is “not”.

The compound atosiban (peptide) had an IC50 in series [5] of 58.8 µM.
